Converted amounts (≈) assume the structure as drawn. Square brackets hold non-standard residues; d marks the D form. Peptide text beside a SMILES is read from it. hArg = N=C(N)NCCCC[C@H](N)C(=O)O; Nphe = O=C(O)CNCc1ccccc1
Experiments:
Escherichia coli [1] = assay: Antibacterial activity against Escherichia coli ATCC 25922 after 18 hrs by microdilution broth method; format: functional; conditions: ATCC 25922, 18 h
Summary of the method: (§1)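 CLSI broth microdilution. […] Incubated 35 °C in ambient air for 18 h. MIC taken as the lowest concentration with no visible growth versus the compound-free control. Reported as median and range of three independent biological replicates run on separate days.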

HUVEC = assay: Cytotoxicity against HUVEC after 1 hr by MTS/PMS assay; format: cell-based; conditions: Homo sapiens
Summary of the method: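 HUVEC seeded at 15 000 cells/well on collagen-coated wells (0.6 μg/cm2), passage 4–10, grown to ~90% confluence over 21–25 h. Cells exposed to compound (0–2000 μM) in F-12K medium for 1 h at 37 °C. MTS 240 μg/mL with PMS 9.6 μg/mL in HBSS for 1.5–4 h, then A492. Viability referenced to 0.2% SDS and untreated cells; IC50 reported.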

HepG2 = assay: Cytotoxicity against human HepG2 cells after 1 hr by MTS/PMS assay; format: cell-based; conditions: HepG2, 1 h
Summary of the method: (§2)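 Monolayers (passage 4–10) grown ~21–25 h to ~90% confluence. Seeding per well: HeLa 8000, HepG2 23 000, NIH 3T3 22 000, IEC-6 16 000, Caco-2 25 000. Cells washed with HBSS/10 mM Hepes pH 7.4 and exposed 1 h at 37 °C, 50 rpm, to compound 0–2000 μM in culture medium. MTS 240 μg/mL/PMS 2.4 μg/mL for 1.5–4 h, A492. Viability referenced to SDS and untreated controls; IC50 from one biological replicate in triplicate.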

[2] = Cytotoxicity against mouse NIH/3T3 cells after 1 hr by MTS/PMS assay; format: cell-based; conditions: NIH3T3, 1 h; summary of the method: as §2
HeLa = assay: Cytotoxicity against human HeLa cells after 1 hr by MTS/PMS assay; format: cell-based; summary of the method: as §2
Staphylococcus aureus = assay: Antibacterial activity against methicillin-resistant Staphylococcus aureus ATCC 33591 after 18 hrs by microdilution broth method; format: functional; conditions: ATCC 33591, 18 h; summary of the method: as §1
[3] = Cytotoxicity against rat IEC-6 cells after 1 hr by MTS/PMS assay; format: cell-based; conditions: IEC-6, 1 h; summary of the method: as §2
Acinetobacter baumannii = assay: Antibacterial activity against multidrug-resistant Acinetobacter baumannii clinical isolate E2-1228625 after 18 hrs by microdilution broth method; format: functional; conditions: clinical isolate E2-1228625, 18 h
[4] = Binding affinity to cholesterol containing synthetic POPC/POPG liposomal membrane at 20 uM by circular dichroism analysis; format: physicochemical; conditions: artificial membrane
Summary of the method: (§3)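 CD spectra recorded with 20 μM test compound and 2 mM liposomes in 10 mM Tris buffer, pH 7.5. Liposomes were roughly 100 nm: POPC/POPG 7:3 (bacterial model) or POPC/POPG/cholesterol 5:3:2 (mammalian model). Lipid concentration was standardized by enzymatic phospholipid colorimetric assay.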

Escherichia coli [5] = assay: Antibacterial activity against extended-spectrum beta-lactamase producing multidrug-resistant and colistin-susceptible Escherichia coli CTX-M-15 clinical isolate Aar 11 after 18 hrs by microdilution broth method; format: functional; conditions: CTX-M-15, 18 h
Escherichia coli [6] = assay: Antibacterial activity against NDM-1 producing Escherichia coli clinical isolate 74859898 after 18 hrs by microdilution broth method; format: functional; conditions: clinical isolate 74859898, 18 h
Caco-2 = assay: Cytotoxicity against human Caco2 cells after 1 hr by MTS/PMS assay; format: cell-based; conditions: Caco-2, 1 h; summary of the method: as §2
[7] = Binding affinity to synthetic POPC/POPG liposomal membrane at 20 uM by circular dichroism analysis; format: physicochemical; conditions: artificial membrane; summary of the method: as §3
Enterococcus faecium = assay: Antibacterial activity against vancomycin-resistant Enterococcus faecium ATCC 700221 after 18 hrs by microdilution broth method; conditions: ATCC 700221, 18 h

SMILES	MIC (Escherichia coli [1])	IC50 (HUVEC)	IC50 (HepG2)	IC50 [2]	IC50 (HeLa)	MIC (Staphylococcus aureus)	IC50 [3]	MIC (Acinetobacter baumannii)	Activity [4]	MIC (Escherichia coli [5])	MIC (Escherichia coli [6])	IC50 (Caco-2)	Activity [7]	MIC (Enterococcus faecium)
CC(=O)N[C@@H](CCCCNC(=N)N)C(=O)N(CCC(=O)N[C@@H](CCCCN)C(=O)N(CCC(=O)N[C@@H](CCCCNC(=N)N)C(=O)N(CCC(=O)N[C@@H](CCCCN)C(=O)N(CCC(=O)N[C@@H](CCCCNC(=N)N)C(=O)N(CCC(N)=O)Cc1ccccc1)Cc1ccccc1)Cc1ccccc1)Cc1ccccc1)Cc1ccccc1	8 µM (≈ 13.1 µg/mL)	> 1000 µM	943 µM	745 µM	508 µM	64 µM (≈ 104 µg/mL)	> 1000 µM	128 µM (≈ 209 µg/mL)	Not Active	16 µM (≈ 26.1 µg/mL)	8 µM (≈ 13.1 µg/mL)	> 1000 µM	Not Active	128 µM (≈ 209 µg/mL)
CC(=O)N[C@@H](CCCCN)C(=O)N(CCC(=O)N[C@@H](CCCCNC(=N)N)C(=O)N(CCC(=O)N[C@@H](CCCCN)C(=O)N(CCC(=O)N[C@@H](CCCCNC(=N)N)C(=O)N(CCC(=O)N[C@@H](CCCCN)C(=O)N(CCC(=O)N[C@@H](CCCCNC(=N)N)C(=O)N(CCC(N)=O)Cc1ccccc1)Cc1ccccc1)Cc1ccccc1)Cc1ccccc1)Cc1ccccc1)Cc1ccccc1	1 µM (≈ 1.92 µg/mL)	> 1000 µM	321 µM	362 µM	228 µM	32 µM (≈ 61.5 µg/mL)	457 µM	16 µM (≈ 30.7 µg/mL)	Not Active	1 µM (≈ 1.92 µg/mL)	1 µM (≈ 1.92 µg/mL)	> 1000 µM	Not Active	32 µM (≈ 61.5 µg/mL)
CC(=O)N[C@@H](CCCCNC(=N)N)C(=O)N(CCC(=O)N[C@@H](CCCCN)C(=O)N(CCC(=O)N[C@@H](CCCCNC(=N)N)C(=O)N(CCC(=O)N[C@@H](CCCCN)C(=O)N(CCC(=O)N[C@@H](CCCCNC(=N)N)C(=O)N(CCC(N)=O)[C@@H](C)c1ccccc1)[C@@H](C)c1ccccc1)[C@@H](C)c1ccccc1)[C@@H](C)c1ccccc1)[C@@H](C)c1ccccc1	8 µM (≈ 13.6 µg/mL)		185 µM	237 µM	136 µM	16 µM (≈ 27.2 µg/mL)	186 µM	64 µM (≈ 109 µg/mL)	Not Active	8 µM (≈ 13.6 µg/mL)	8 µM (≈ 13.6 µg/mL)	> 1000 µM	Not Active	64 µM (≈ 109 µg/mL)
CC(=O)N[C@@H](CCCCN)C(=O)N(CCC(=O)N[C@@H](CCCCNC(=N)N)C(=O)N(CCC(=O)N[C@@H](CCCCN)C(=O)N(CCC(=O)N[C@@H](CCCCNC(=N)N)C(=O)N(CCC(=O)N[C@@H](CCCCN)C(=O)N(CCC(=O)N[C@@H](CCCCNC(=N)N)C(=O)N(CCC(N)=O)[C@@H](C)c1ccccc1)[C@@H](C)c1ccccc1)[C@@H](C)c1ccccc1)[C@@H](C)c1ccccc1)[C@@H](C)c1ccccc1)[C@@H](C)c1ccccc1	2 µM (≈ 4.01 µg/mL)	497 µM	100 µM	135 µM	39 µM	16 µM (≈ 32.1 µg/mL)	147 µM	8 µM (≈ 16 µg/mL)	Not Active	4 µM (≈ 8.02 µg/mL)	2 µM (≈ 4.01 µg/mL)	330 µM	Not Active	16 µM (≈ 32.1 µg/mL)
CC(=O)N[C@@H](CCCCN)C(=O)N(CCC(=O)N[C@@H](CCCCNC(=N)N)C(=O)N(CCC(=O)N[C@@H](CCCCN)C(=O)N(CCC(=O)N[C@@H](CCCCNC(=N)N)C(=O)N(CCC(=O)N[C@@H](CCCCN)C(=O)N(CCC(=O)N[C@@H](CCCCNC(=N)N)C(=O)N(CCC(=O)N[C@@H](CCCCN)C(=O)N(CCC(N)=O)[C@@H](C)c1ccccc1)[C@@H](C)c1ccccc1)[C@@H](C)c1ccccc1)[C@@H](C)c1ccccc1)[C@@H](C)c1ccccc1)[C@@H](C)c1ccccc1)[C@@H](C)c1ccccc1	2 µM (≈ 4.62 µg/mL)	236 µM	48 µM	89 µM	26 µM	8 µM (≈ 18.5 µg/mL)	80 µM	2 µM (≈ 4.62 µg/mL)	Not Active	2 µM (≈ 4.62 µg/mL)	2 µM (≈ 4.62 µg/mL)	197 µM	Not Active	4 µM (≈ 9.24 µg/mL)
CC(=O)N[C@@H](CCCCN)C(=O)N(CC(=O)N[C@@H](CCCCNC(=N)N)C(=O)N(CC(=O)N[C@@H](CCCCN)C(=O)N(CC(=O)N[C@@H](CCCCNC(=N)N)C(=O)N(CC(=O)N[C@@H](CCCCN)C(=O)N(CC(=O)N[C@@H](CCCCNC(=N)N)C(=O)N(CC(=O)N[C@@H](CCCCN)C(=O)N(CC(N)=O)Cc1ccccc1)Cc1ccccc1)Cc1ccccc1)Cc1ccccc1)Cc1ccccc1)Cc1ccccc1)Cc1ccccc1 (Ac-K[Nphe][hArg][Nphe]K[Nphe][hArg][Nphe]K[Nphe][hArg][Nphe]K[Nphe]-NH2)	1 µM (≈ 2.11 µg/mL)	418 µM	378 µM	254 µM	99 µM	32 µM (≈ 67.6 µg/mL)	319 µM	4 µM (≈ 8.45 µg/mL)	Not Active	1 µM (≈ 2.11 µg/mL)	1 µM (≈ 2.11 µg/mL)	> 1000 µM	Not Active	8 µM (≈ 16.9 µg/mL)
CO/N=C(\C(=O)N[C@@H]1C(=O)N2C(C(=O)O)=C(COC(C)=O)CS[C@H]12)c1csc(N)n1 [CEFOTAXIME]	< 0.125 µM					> 128 µM		> 128 µM		> 128 µM	> 128 µM			> 128 µM
O=C(O)c1cn(C2CC2)c2cc(N3CCNCC3)c(F)cc2c1=O [CIPROFLOXACIN]	< 0.125 µM					0.25 µM (≈ 0.0828 µg/mL)								
CC[C@H](C)[C@H](NC(=O)CN)C(=O)NCC(=O)N[C@@H](C)C(=O)N[C@H](C(=O)N[C@@H](CC(C)C)C(=O)N[C@@H](CCCCN)C(=O)N[C@H](C(=O)N[C@@H](CC(C)C)C(=O)N[C@H](C(=O)N[C@H](C(=O)NCC(=O)N[C@@H](CC(C)C)C(=O)N1CCC[C@H]1C(=O)N[C@@H](C)C(=O)N[C@@H](CC(C)C)C(=O)N[C@H](C(=O)N[C@@H](CO)C(=O)N[C@@H](Cc1c[nH]c2ccccc12)C(=O)N[C@H](C(=O)N[C@@H](CCCCN)C(=O)N[C@@H](CCCNC(=N)N)C(=O)N[C@@H](CCCCN)C(=O)N[C@@H](CCCNC(=N)N)C(=O)N[C@@H](CCC(N)=O)C(=O)N[C@@H](CCC(N)=O)C(N)=O)[C@@H](C)CC)[C@@H](C)CC)[C@@H](C)O)[C@@H](C)O)C(C)C)C(C)C [MELITTIN]			2.5 µM		1.9 µM							4.5 µM		
CN[C@H](CC(C)C)C(=O)N[C@H]1C(=O)N[C@@H](CC(N)=O)C(=O)N[C@H]2C(=O)N[C@H]3C(=O)N[C@H](C(=O)N[C@H](C(=O)O)c4cc(O)cc(O)c4-c4cc3ccc4O)[C@H](O)c3ccc(c(Cl)c3)Oc3cc2cc(c3O[C@@H]2O[C@H](CO)[C@@H](O)[C@H](O)[C@H]2O[C@H]2C[C@](C)(N)[C@H](O)[C@H](C)O2)Oc2ccc(cc2Cl)[C@H]1O [VANCOMYCIN]	> 128 µM					0.5 µM (≈ 0.725 µg/mL)		> 128 µM		> 128 µM	> 128 µM			128 µM (≈ 186 µg/mL)
